Test results taken from ChEMBL document CHEMBL4673335, “Store-Operated Calcium Entry as a Therapeutic Target in Acute Pancreatitis: Discovery and Development of Drug-Like SOCE Inhibitors” (J Med Chem, 2020).
Each block holds one molecule with its values, some of them ahead of it. Activity calls are given as the source filed them. The calls are words filed in the database; no cut-off is given here.

Tests used:
[1] = biological target: T1, ORAI1/STIM1 (Homo sapiens) (UniProt Q96D31+Q13586); experiment: Inhibition of STIM1/Orai1 (unknown origin) expressed in HEK293 cells assessed as reduction in tBHQ-induced calcium response at 10 uM relative to control; format: cell-based
Method in brief: (§1)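 HEK cells, calcium imaging by fluorescence microscopy. Ca2+ added after 600 s and intracellular levels recorded. Traces averaged over 200 cells, then scored as AUC, peak amplitude and slope of the Ca2+ rise versus untreated control. Compound working solutions diluted from a 50 mM DMSO stock to 0.1% DMSO in physiologic buffer.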

HEK293 [2] = experiment: Cytotoxicity in HEK293 cells assessed as cell viability at 10 uM after 24 hrs by MTT assay; format: cell-based; settings: human, hek293, 24 h
Method in brief: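 MTT viability assay. HEK cells seeded at 20,000 per well, treated 24 h after plating for a further 24 h. MTT at 0.25 mg/mL final for 60 min at 37 °C. Crystals dissolved in isopropyl alcohol/HCl (1 M), absorbance read at 570 nm. Compounds diluted to 0.1% DMSO in culture medium.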

ORAI1/STIM1 = ORAI1/STIM1 (Homo sapiens, UniProt Q13586+Q96D31); experiment: Inhibition of STIM1/Orai1 (unknown origin) expressed in HEK293 cells assessed as reduction in tBHQ-induced calcium response; format: cell-based
[3] = biological target: T1, ORAI1/STIM1 (Homo sapiens); experiment: Inhibition of STIM1/Orai1 (unknown origin) expressed in HEK293 cells assessed as reduction in tBHQ-induced calcium response by measuring decrease in peak amplitude of calcium entry at 10 uM relative to control; format: cell-based; method in brief: as §1
[4] = biological target: T1, ORAI1/STIM1 (Homo sapiens); experiment: Inhibition of STIM1/Orai1 (unknown origin) expressed in HEK293 cells assessed as reduction in tBHQ-induced calcium response by measuring decrease in calcium entry AUC at 10 uM relative to control; format: cell-based; method in brief: as §1
[5] = biological target: T1, ORAI1/STIM1 (Homo sapiens); experiment: Inhibition of STIM1/Orai1 (unknown origin) expressed in HEK293 cells assessed as reduction in tBHQ-induced calcium response by measuring decrease in slope of calcium entry at 10 uM relative to control; format: cell-based; method in brief: as §1
HEK293 [6] = experiment: Cytotoxicity in HEK293 cells assessed as cell viability at 50 uM after 72 hrs in presence of excess uridine by MTT assay; format: cell-based; settings: human, hek293, 72 h
Method in brief: (§2)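 MTT viability in HEK cells after 72 h treatment at 50 μM, with or without 100 μM uridine. MTT at 0.25 mg/mL final for 60 min at 37 °C, solubilized in isopropyl alcohol/HCl (1 M), absorbance read at 570 nm. Mean ± SEM, Student t-test against control.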

HEK293 [7] = experiment: Cytotoxicity in HEK293 cells assessed as cell viability at 50 uM after 72 hrs by MTT assay; format: cell-based; settings: human, hek293, 72 h; method in brief: as §2
[8] = biological target: T1, ORAI1/STIM1 (Homo sapiens); experiment: Activation of STIM1/Orai1 (unknown origin) expressed in HEK293 cells assessed as increase in tBHQ-induced calcium response by measuring increase in peak amplitude of calcium entry at 10 uM relative to control; format: cell-based; settings: filed as opener, dose 3.0 µM, in the assay text read “at 3 uM” for “at 10 uM”; method in brief: as §1
[9] = biological target: T1, ORAI1/STIM1 (Homo sapiens); experiment: Activation of STIM1/Orai1 (unknown origin) expressed in HEK293 cells assessed as increase in tBHQ-induced calcium response by measuring increase in AUC of calcium entry at 10 uM relative to control; format: cell-based; settings: filed as opener, dose 3.0 µM, in the assay text read “at 3 uM” for “at 10 uM”; method in brief: as §1
[10] = Metabolic stability in mouse liver microsomes assessed as compound remaining after 1 hr; format: ADME, Microsome; settings: read-out: Stabilty
Method in brief: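 Pooled male CD-1 mouse liver microsomes (20 mg/mL protein stock), NADPH-activated. Substrate at 5 μM. Residual parent measured after 1 h incubation.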

[11] = Thermodynamic aqueous solubility; format: physicochemical; settings: read-out: Therm_solubility
Method in brief: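 About 3 mg compound in 3 mL deionized water, vortexed, sonicated 5 min, then shaken overnight at 25 °C. Filtered through a 0.22 μm membrane, DMSO added, diluted about 1:10 in water. Quantified by LC–UV against DMSO standard solutions.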

[12] = dose 3.0 µM, in the assay text read “at 3 uM” for “at 10 uM”

T1 sequence (Q13586 23-685 partner limits assumed): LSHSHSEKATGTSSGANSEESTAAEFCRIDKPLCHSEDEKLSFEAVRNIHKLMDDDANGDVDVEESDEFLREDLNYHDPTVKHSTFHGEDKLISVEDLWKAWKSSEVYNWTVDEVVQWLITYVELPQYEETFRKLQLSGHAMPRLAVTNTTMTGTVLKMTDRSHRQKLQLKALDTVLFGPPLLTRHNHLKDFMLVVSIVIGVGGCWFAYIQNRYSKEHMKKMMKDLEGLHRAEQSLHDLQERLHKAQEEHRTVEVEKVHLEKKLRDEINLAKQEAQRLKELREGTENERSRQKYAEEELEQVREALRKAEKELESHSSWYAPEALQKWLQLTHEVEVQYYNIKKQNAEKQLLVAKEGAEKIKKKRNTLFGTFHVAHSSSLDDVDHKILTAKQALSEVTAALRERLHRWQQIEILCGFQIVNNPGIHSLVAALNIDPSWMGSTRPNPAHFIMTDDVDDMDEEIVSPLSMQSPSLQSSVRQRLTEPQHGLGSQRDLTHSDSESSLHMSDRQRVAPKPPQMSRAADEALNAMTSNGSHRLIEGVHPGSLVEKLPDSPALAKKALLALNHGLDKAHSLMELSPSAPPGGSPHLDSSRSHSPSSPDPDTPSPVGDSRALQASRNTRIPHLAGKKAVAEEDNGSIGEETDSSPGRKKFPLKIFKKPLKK
T1 sequence (Q96D31 whole entry): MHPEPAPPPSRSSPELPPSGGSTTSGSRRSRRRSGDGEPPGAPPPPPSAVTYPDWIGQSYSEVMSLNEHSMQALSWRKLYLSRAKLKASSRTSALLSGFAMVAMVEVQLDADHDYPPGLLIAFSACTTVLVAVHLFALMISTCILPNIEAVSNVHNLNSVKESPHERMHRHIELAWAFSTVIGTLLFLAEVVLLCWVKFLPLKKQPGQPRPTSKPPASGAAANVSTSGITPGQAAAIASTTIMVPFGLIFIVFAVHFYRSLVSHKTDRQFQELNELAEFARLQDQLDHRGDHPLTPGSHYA
Sequence of ORAI1/STIM1 (Q96D31 whole entry): as above
Sequence of ORAI1/STIM1 (Q13586 whole entry): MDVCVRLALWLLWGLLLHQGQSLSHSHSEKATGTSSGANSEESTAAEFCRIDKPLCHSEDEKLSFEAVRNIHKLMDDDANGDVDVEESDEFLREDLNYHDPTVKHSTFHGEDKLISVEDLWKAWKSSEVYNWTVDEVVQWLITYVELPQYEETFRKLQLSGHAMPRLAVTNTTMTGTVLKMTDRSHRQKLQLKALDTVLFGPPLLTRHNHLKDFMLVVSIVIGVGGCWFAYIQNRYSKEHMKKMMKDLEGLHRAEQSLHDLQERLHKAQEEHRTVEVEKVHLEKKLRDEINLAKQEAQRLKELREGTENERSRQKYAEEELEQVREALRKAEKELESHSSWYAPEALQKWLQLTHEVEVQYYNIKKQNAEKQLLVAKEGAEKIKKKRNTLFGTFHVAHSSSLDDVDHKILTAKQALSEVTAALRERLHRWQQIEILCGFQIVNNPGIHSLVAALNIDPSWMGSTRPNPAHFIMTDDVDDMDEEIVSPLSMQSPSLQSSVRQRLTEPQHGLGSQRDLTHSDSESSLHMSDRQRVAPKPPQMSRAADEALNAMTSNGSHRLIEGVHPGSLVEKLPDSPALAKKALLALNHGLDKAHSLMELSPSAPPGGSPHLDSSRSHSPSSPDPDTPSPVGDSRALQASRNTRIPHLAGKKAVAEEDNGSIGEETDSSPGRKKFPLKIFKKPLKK

Compound: O=C(Nc1ccc(-n2nc(C(F)(F)F)cc2C(F)(F)F)cc1)c1ccncc1F
- Activity (HEK293 [6]): Toxic
- Activity (HEK293 [7]): Toxic

Compound: COc1cc(OC)cc(-c2ccc(-n3cc(-c4cccc(C(=O)O)c4)nn3)cc2)c1 [listing 2 of 2 here]
- inhibition [1, 12]: 73.8%
- inhibition [3]: Active
- inhibition [4]: Active
- inhibition [5]: Active

Compound: COc1ccc(OC)c(-c2ccc(-c3cn(-c4ccnc(C(=O)O)c4)nn3)cc2)c1
- inhibition ([1]; dose 10.0 µM): 57.2%

Compound: O=C(O)c1cccc(-n2cc(-c3ccc(-c4ccc5c(c4)OCCO5)cc3)nn2)c1
- inhibition ([1]; dose 10.0 µM): 81.1%
- Activity (HEK293 [2]): 71.7%

Compound: COc1ccccc1-c1ccc(-n2cc(-c3cccc(C(=O)O)c3)nn2)cc1
- inhibition ([1]; dose 10.0 µM): 45.9%

Compound: O=C([O-])c1cccc(-c2cn(-c3ccc(-c4ccc5c(c4)OCCO5)cc3)nn2)c1.[Na+]
- remaining at 1 h [10]: 94%
- solubility thermodynamic [11]: 668 µg/mL

Compound: Cc1c(-c2ccc(-c3ccccc3F)cc2)nc2ccc(F)cc2c1C(=O)O [BREQUINAR]
- Activity (HEK293 [7]): Non-Toxic

Compound: O=C(O)c1cccc(-n2cc(-c3ccc(-c4cccc5c4OCCO5)cc3)nn2)c1
- inhibition ([1]; dose 10.0 µM): 44.1%

Compound: O=C(O)c1cccc(-n2cc(-c3ccc(-c4ccc5c(c4)OCO5)cc3)nn2)c1
- inhibition ([1]; dose 10.0 µM): 0%

Compound: COC(=O)c1cc(-n2cc(-c3ccc(-c4cc(OC)ccc4OC)cc3)nn2)ccn1
- inhibition ([1]; dose 10.0 µM): 73.5%

Second part, led by results:

- inhibition [1, 12]: 70.9%
- IC50 (ORAI1/STIM1): 1620 nM
- inhibition [3]: Active
- inhibition [4]: Active
- inhibition [5]: Active
Compound: O=C(O)c1cccc(-c2cn(-c3ccc(-c4cccc5c4OCCO5)cc3)nn2)c1
- Activity (HEK293 [2]): 90.5%

- inhibition [1, 12]: 29.5%
Compound: COc1cccc(-c2ccc(-c3cn(-c4cccc(C(=O)O)c4)nn3)cc2)c1

- inhibition ([1]; dose 10.0 µM): 87.8%
- IC50 (ORAI1/STIM1): 1790 nM
- inhibition [3]: Active
- inhibition [4]: Active
Compound: COc1ccc(OC)c(-c2ccc(-c3cn(-c4cccc(C(=O)O)c4)nn3)cc2)c1
- Activity (HEK293 [2]): 71.8%

- inhibition ([1]; dose 10.0 µM): 75.4%
Compound: COc1cc(OC)cc(-c2ccc(-c3cn(-c4cccc(C(=O)O)c4)nn3)cc2)c1

- inhibition ([1]; dose 10.0 µM): 51%
Compound: O=C(O)c1cccc(-c2cn(-c3ccc(-c4ccccc4)cc3)nn2)c1

- inhibition ([1]; dose 10.0 µM): -4.9%
Compound: COc1ccc(OC)c(-c2ccc(-n3cc(-c4ccncc4F)nn3)cc2)c1

- IC50 (ORAI1/STIM1): 802 nM
Compound: COc1cc(OC)cc(-c2ccc(-n3cc(-c4cccc(C(=O)O)c4)nn3)cc2)c1 [listing 1 of 2 here]
- Activity (HEK293 [6]): Non-Toxic
- Activity (HEK293 [2]): 94.3%
- Activity (HEK293 [7]): Non-Toxic

- inhibition ([1]; dose 10.0 µM): 1.2%
Compound: COc1ccc(OC)c(-c2ccc(-c3cn(-c4cccnc4)nn3)cc2)c1

- inhibition [1, 12]: 1.8%
Compound: O=C(O)c1cccc(-n2cc(-c3ccc(-c4ccccc4)cc3)nn2)c1

- inhibition ([1]; dose 10.0 µM): 53%
Compound: COc1ccc(-c2ccc(-c3cn(-c4cccc(C(=O)O)c4)nn3)cc2)c(OC)c1

- inhibition ([1]; dose 10.0 µM): 0%
Compound: COc1ccc(OC)c(-c2ccc(-n3cc(-c4ccccn4)nn3)cc2)c1

- Activity [8]: Active
- Activity [9]: Active
Compound: COc1cccc(OC)c1-c1ccc(-c2cn(-c3cccc(C(=O)O)c3)nn2)cc1

- inhibition ([1]; dose 10.0 µM): 39.6%
Compound: COc1ccc(-c2ccc(-c3cn(-c4cccc(C(=O)O)c4)nn3)cc2)cc1OC

- inhibition ([1]; dose 10.0 µM): 51.8%
Compound: O=C(O)c1cccc(C(=O)Nc2ccc(-c3ccc4c(c3)OCCO4)cc2)c1
- Activity (HEK293 [6]): Non-Toxic
- Activity (HEK293 [2]): 50.3%
- Activity (HEK293 [7]): Toxic

- inhibition ([1]; dose 10.0 µM): 56.4%
Compound: COc1ccc(-c2ccc(-n3cc(-c4cccc(C(=O)O)c4)nn3)cc2)c(OC)c1
